What was measured:
[1] = target: T1, Cytochrome P450 11B2, mitochondrial (Homo sapiens, UniProt P19099); assay: In vitro inhibitory concentration against human CYP11B2 expressed in V79MZh hamster fibroblasts incubated with 100 nM of substrate deoxy-corticosterone in presence of the compound
T1 sequence (P19099 whole entry): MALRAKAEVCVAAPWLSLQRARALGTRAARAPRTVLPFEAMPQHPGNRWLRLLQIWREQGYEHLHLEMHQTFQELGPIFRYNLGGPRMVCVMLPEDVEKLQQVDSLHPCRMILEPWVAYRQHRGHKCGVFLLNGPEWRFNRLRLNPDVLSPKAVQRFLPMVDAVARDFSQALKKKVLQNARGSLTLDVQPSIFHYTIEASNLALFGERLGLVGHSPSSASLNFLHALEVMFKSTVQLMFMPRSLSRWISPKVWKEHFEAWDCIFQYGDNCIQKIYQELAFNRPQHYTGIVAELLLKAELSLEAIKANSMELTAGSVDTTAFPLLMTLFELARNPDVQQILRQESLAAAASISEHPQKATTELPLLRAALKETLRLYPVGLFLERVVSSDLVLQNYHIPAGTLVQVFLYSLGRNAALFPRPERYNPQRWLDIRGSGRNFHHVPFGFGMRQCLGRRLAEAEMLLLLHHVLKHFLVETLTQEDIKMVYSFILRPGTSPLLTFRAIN
Summary of the method: (§1)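 Intact V79 MZh hamster fibroblasts expressing human CYP11B1 or CYP11B2, incubated with [4-14C]-11-deoxycorticosterone (100 nM) and inhibitor at no fewer than three concentrations to give IC50. Stopped with ethyl acetate, shaken, centrifuged (10 000g, 2 min); steroids in organic phase analysed by HPTLC/phosphoimager. Mean of four determinations, standard deviation less than 5%.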

Homo sapiens = species on record: Homo sapiens; assay: In vitro IC50 ratio against human CYP11B1 to that of human CYP11B2
Summary of the method: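 IC50 ratio from V79 MZh hamster fibroblasts expressing human CYP11B1 or CYP11B2, each incubated with [4-14C]-11-deoxycorticosterone (100 nM) and inhibitor at no fewer than three concentrations; steroids extracted into ethyl acetate and quantified by HPTLC with phosphoimaging.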

CYP11B1 = target: T2, CYP11B1 (Homo sapiens, UniProt P15538); assay: (§2) In vitro inhibitory concentration against human CYP11B1 expressed in V79 MZh hamster fibroblasts incubated with 100 nM of substrate deoxy-corticosterone in presence of the compound; details: human, V79 MZh hamster fibroblasts expressing human CYP11B1, probe deoxy-corticosterone
T2 sequence (P15538 whole entry): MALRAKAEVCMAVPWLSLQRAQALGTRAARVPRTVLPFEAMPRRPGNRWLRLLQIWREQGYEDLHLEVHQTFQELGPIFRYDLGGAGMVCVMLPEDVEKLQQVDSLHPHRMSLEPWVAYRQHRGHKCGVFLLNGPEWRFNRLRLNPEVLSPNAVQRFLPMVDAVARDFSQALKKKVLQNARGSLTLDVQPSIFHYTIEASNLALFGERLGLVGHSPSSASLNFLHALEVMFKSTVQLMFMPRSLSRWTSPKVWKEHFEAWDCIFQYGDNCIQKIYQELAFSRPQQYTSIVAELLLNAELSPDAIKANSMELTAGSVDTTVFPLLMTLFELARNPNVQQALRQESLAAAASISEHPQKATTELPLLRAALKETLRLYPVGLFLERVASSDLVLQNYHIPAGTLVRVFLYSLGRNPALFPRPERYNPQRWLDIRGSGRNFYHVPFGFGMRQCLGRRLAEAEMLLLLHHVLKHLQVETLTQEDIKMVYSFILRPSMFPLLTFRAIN

[2] = target: T1, Cytochrome P450 11B2, mitochondrial; assay: In vitro inhibition of human CYP11B2 expressed in Schizosaccharomyces pombe incubated with 100 nM of substrate deoxy-corticosterone in presence of 500 nM of compound
[3] = target: T3, Cytochrome P450 11B1, mitochondrial (Homo sapiens, UniProt P15538); assay: as §2
T3 sequence (P15538 whole entry): T2 sequence (P15538 whole entry)

Aromatase = target: T4, Aromatase (Homo sapiens, UniProt P11511); assay: In vitro inhibitory concentration against human placental CYP19 incubated with 500 nM of substrate androstenedione in presence of the compound
T4 sequence (P11511 whole entry): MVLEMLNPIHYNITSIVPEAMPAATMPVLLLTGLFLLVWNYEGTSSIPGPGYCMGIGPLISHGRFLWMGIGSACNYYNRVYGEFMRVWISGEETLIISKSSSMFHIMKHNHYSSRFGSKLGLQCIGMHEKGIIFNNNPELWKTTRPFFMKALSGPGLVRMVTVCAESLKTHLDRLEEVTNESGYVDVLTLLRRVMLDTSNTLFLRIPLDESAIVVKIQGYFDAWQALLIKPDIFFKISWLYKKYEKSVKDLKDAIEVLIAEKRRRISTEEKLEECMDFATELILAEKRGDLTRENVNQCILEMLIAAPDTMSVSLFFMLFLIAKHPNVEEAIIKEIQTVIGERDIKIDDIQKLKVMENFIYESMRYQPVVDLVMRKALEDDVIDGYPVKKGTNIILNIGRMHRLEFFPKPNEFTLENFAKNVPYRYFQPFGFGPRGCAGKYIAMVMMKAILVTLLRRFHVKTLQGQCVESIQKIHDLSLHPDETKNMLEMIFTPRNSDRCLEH

[4] = target: T1, Cytochrome P450 11B2, mitochondrial; assay: In vitro inhibitory concentration against human CYP11B2 expressed in V79 MZh hamster fibroblasts incubated with 100 nM of substrate deoxy-corticosterone in presence of the compound; summary of the method: as §1
CYP17 = target: T5, CYP17 (Homo sapiens, UniProt P05093); assay: In vitro inhibition of human CYP17 expressed in Escherichia coli incubated with 2.5 uM of substrate progesterone in presence of 2.5 uM of compound; details: probe progesterone
T5 sequence (P05093 whole entry): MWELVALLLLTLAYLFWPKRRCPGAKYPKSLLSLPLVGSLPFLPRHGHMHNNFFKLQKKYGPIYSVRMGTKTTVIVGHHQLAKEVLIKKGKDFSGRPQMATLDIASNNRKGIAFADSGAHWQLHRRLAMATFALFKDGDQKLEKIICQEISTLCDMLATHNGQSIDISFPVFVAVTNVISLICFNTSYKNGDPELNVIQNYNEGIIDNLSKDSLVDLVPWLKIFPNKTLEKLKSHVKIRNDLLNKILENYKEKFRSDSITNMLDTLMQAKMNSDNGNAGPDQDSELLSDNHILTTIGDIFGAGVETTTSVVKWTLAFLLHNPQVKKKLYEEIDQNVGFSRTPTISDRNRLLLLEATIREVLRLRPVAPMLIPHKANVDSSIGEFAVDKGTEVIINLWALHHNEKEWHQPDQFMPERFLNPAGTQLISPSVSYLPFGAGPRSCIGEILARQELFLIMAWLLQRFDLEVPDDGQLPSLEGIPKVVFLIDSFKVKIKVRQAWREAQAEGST

CYP11B2 (Homo sapiens) = assay: In vitro inhibitory concentration against human CYP11B2 expressed in V79 MZh hamster fibroblasts incubated with 100 nM of substrate deoxy-corticosterone in presence of the compound; details: V79 MZh hamster fibroblasts expressing human CYP11B2, probe deoxy-corticosterone

SMILES | IC50 [1] | Selectivity ratio (Homo sapiens) | IC50 (CYP11B1) | inhibition at 0.5 µM [2] | IC50 [3] | IC50 (Aromatase) | IC50 [4] | inhibition at 2.5 µM (CYP17) | IC50 (CYP11B2 (Homo sapiens))
Fc1ccc2c(c1)CC/C2=C\c1cncnc1 | 27 nM | 118 | 3180 nM |  |  |  |  |  | 
Brc1ccc2c(c1)CC/C2=C/c1ccncc1 | 56 nM | 1.8 |  | 40% | 484 nM | 3400 nM |  |  | 
C/C(=C1/CCc2cc(F)ccc21)c1cccnc1 |  | 1.7 |  | 67% | 96 nM |  |  |  | 
Fc1ccc2c(c1)CC/C2=C\c1ccncc1 | 15 nM | 0.3 |  |  | 1100 nM |  |  |  | 
C(=C1/CCCc2ccccc21)/c1ccncc1 | 15 nM | 2 |  | 54% | 143 nM | 650 nM |  |  | 
CC1C/C(=C/c2cccnc2)c2ccccc21 (configuration not stated) |  |  |  | 15% |  | 2800 nM | 41 nM |  | 
C(=C1\CCc2ccccc21)/c1cccnc1 | 92 nM | 0.9 |  | 83% | 87 nM | 3550 nM |  | 33% | 
Fc1ccc2c(c1)CC/C2=C/c1ccncc1 | 29 nM | 7.6 |  |  | 34 nM |  |  |  | 
Brc1ccc2c(c1)CC/C2=C\c1ccncc1 | 24 nM | 0.4 |  |  | 2640 nM | > 36000 nM |  |  | 
Fc1ccc2c(c1)CC/C2=C/c1cccc2cnccc12 | 65 nM | 14.4 |  |  |  |  |  |  | 26 nM
C(=C1/CCc2ccccc21)/c1cccnc1 |  | 80.7 |  |  |  |  | 11 nM | 14% | 
C(=C1\CCc2ccccc21)/c1ccncc1 | 18 nM | 1.4 |  |  | 931 nM |  |  |  | 
Fc1ccc2c(c1)CC/C2=C\c1cccc2cnccc12 | 57 nM | 19.5 | 58 nM |  |  |  |  |  | 

From ChEMBL document CHEMBL1142706, “Synthesis and evaluation of (pyridylmethylene)tetrahydronaphthalenes/-indanes and structurally modified derivatives: potent and selective inhibitors of aldosterone synthase” (J Med Chem, 2005)
